Experimental data reported in ChEMBL document CHEMBL1671644, “Inhibition of human immunodeficiency virus type 1 infection by the candidate microbicide dapivirine, a nonnucleoside reverse transcriptase inhibitor” (Antimicrob Agents Chemother, 2009).
Calls of active or inactive are those of the source. The rule behind the calls is not given here.

Experiments:
[1] = system: Human immunodeficiency virus 1; assay: Antiviral activity against HIV-1 SM012 harboring NNTRI 108I mutant infected in human MT4 cells assessed as inhibition of viral replication relative to HIV-1 3B; format: functional
Procedure, shortened: (§1)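 MT-4 cells (3 x 10^4/well) infected with site-directed mutants or recombinant clinical isolates (200 TCID50/well) with drug, cultured 3 to 5 days. Viability read by MTT colorimetric antivirogram assay. IC50 by nonlinear regression; fold change = IC50 for the test isolate / IC50 for wild-type HIV-1 IIIB tested in parallel (mean or median).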

[2] = system: Human immunodeficiency virus 1; assay: Antiviral activity against HIV-1 subtype CRF01_AE V022821 infected in human MT4 cells assessed as inhibition of viral replication relative to HIV-1 3B; format: functional
Procedure, shortened: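 Recombinant clinical HIV-1 isolates (200 TCID50/well) were tested in MT-4 cells (3 x 10^4/well) over 3–5 days, with an MTT viability read-out. IC50 was fitted by nonlinear regression. Fold change is the isolate IC50 divided by the HIV-1IIIB IC50, tested in parallel.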

[3] = system: Human immunodeficiency virus 1; assay: Antiviral activity against HIV-1 Bal infected in human TZM-bl cells after 24 hrs by luciferase reporter gene assay in presence of 12.5% whole semen; format: functional, organism-based; settings: Human immunodeficiency virus 1, Bal
Procedure, shortened: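 HIV-1 BaL (200 TCID50/ml) pretreated with whole semen (12.5% final), then added to overnight-cultured TZM-bl cells (5 x 10^4/well) pretreated 1 h with drug. After 24 h, cells lysed and luciferase read. IC50 versus drug-free control by nonlinear regression; effect of semen tested by ANOVA with Bonferroni and t tests.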

[4] = system: Human immunodeficiency virus 1; assay: Antiviral activity against HIV-1 Bal infected in human PM1 cells assessed as inhibition of transmission of virus to premissive T cells at 100 nM
[5] = system: Human immunodeficiency virus 1; assay: Antiviral activity against HIV-1 SM052 harboring NNTRI 101E and 103N mutant infected in human MT4 cells assessed as inhibition of viral replication relative to HIV-1 3B; format: functional; procedure, shortened: as §1
[6] = system: Human immunodeficiency virus 1; assay: Antiviral activity against HIV-1 Bal infected in human TZM-bl cells after 24 hrs by luciferase reporter gene assay in presence of 12.5% cervical mucus; format: functional, organism-based; settings: Human immunodeficiency virus 1, Bal
Procedure, shortened: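 TZM-bl cells (5 x 10^4/well), cultured overnight, pretreated first with cervical mucus simulant (12.5% final) and then drug (1 h), then infected with HIV-1 BaL (200 TCID50/ml). After 24 h, cells lysed and luciferase read. IC50 versus drug-free control by nonlinear regression; effect of mucus tested by ANOVA with Bonferroni and t tests.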

[7] = system: Human immunodeficiency virus 1; assay: Antiviral activity against HIV-1 SF162 infected in hu-SCID mouse assessed as protection from viral infection at 22.5 uM; format: functional; settings: Human immunodeficiency virus 1, SF162 ISOLATE
[8] = system: Human immunodeficiency virus 1; assay: Antiviral activity against HIV-1 subtype D V022819 infected in human MT4 cells assessed as inhibition of viral replication relative to HIV-1 3B; format: functional; procedure, shortened: as §1
[9] = Selectivity index, ratio of CC50 for human PM1 cells to IC50 for HIV-1 RF; format: functional
Procedure, shortened: (§2)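 Selectivity index is CC50/IC50, using values determined in the same time period. CC50 was measured by MTT for TZM-bl and PM-1 cells and by trypan blue exclusion after 14 days for macrophages. Both were fitted by nonlinear regression.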

[10] = system: Human immunodeficiency virus 1; assay: Antiviral activity against HIV-1 Bal infected in 2 hrs 1000 nM compound pretreated human ectocervical explant tissue assessed as prolonged inhibition of viral infection post compound removal measured after 2 days post compound removal; format: functional
Procedure, shortened: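 Ectocervical explants were exposed to drug (0.01–10 µM) for 2 or 24 h at 37°C and washed. They received HIV-1BaL (2 h) on day 0, 2, 4 or 6 after drug removal, with no drug present. Read-outs at 10 days post-exposure: explant p24 ELISA, tissue proviral DNA by qPCR, and p24 in migratory cell–PM-1 cocultures. Three donors (2 h) or two donors (24 h), triplicate.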

[11] = system: Human immunodeficiency virus 1; assay: Antiviral activity against HIV-1 subtype CRF05_DF V022823 infected in human MT4 cells assessed as inhibition of viral replication relative to HIV-1 3B; format: functional; procedure, shortened: as §1
[12] = system: Human immunodeficiency virus 1; assay: Antiviral activity against HIV-1 subtype C V022831 infected in human MT4 cells assessed as inhibition of viral replication relative to HIV-1 3B; format: functional; procedure, shortened: as §1
[13] = system: Human immunodeficiency virus 1; assay: Antiviral activity against HIV-1 SM030 harboring NNTRI 100I mutant infected in human MT4 cells assessed as inhibition of viral replication relative to HIV-1 3B; format: functional; procedure, shortened: as §1
[14] = system: Human immunodeficiency virus 1; assay: Antiviral activity against HIV-1 Bal infected in human cervical tissue explants assessed as inhibition of dissemination of virus via migratory cells after 2 hrs in presence of 12.5% cervical mucus; format: functional, organism-based
Procedure, shortened: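 Cervical explants were exposed to HIV-1BaL plus drug for 2 h in cervical mucus simulant or whole semen (final 12.5%), then washed. Migratory cells were cocultured with PM-1 indicator cells and infection read as p24 in coculture supernatant.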

[15] = system: Human immunodeficiency virus 1; assay: Antiviral activity against HIV-1 subtype CRF05_DF V022833 harboring NNRTI V179I mutant infected in human MT4 cells assessed as inhibition of viral replication relative to HIV-1 3B; format: functional; procedure, shortened: as §1
[16] = Selectivity index, ratio of CC50 for human PM1 cells to IC50 for HIV-1 Bal; format: functional; procedure, shortened: as §2
[17] = system: Human immunodeficiency virus 1; assay: Antiviral activity against HIV-1 Bal infected in human PM1 cells assessed as inhibition of transmission of virus to premissive T cells at 10 uM; format: functional; settings: Human immunodeficiency virus 1, Bal
Procedure, shortened: (§3)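 Explants were pretreated with drug for 1 h, then exposed to HIV-1BaL for 2 h with drug present and washed. Cells that migrated out overnight were washed and cocultured with PM-1 cells (4 x 10^4/well) for about 10 days. Transfer was read as p24 by ELISA in coculture supernatant (detection limit 300 pg/ml). Two donors, triplicate.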

[18] = system: Human immunodeficiency virus 1; assay: Antiviral activity against HIV-1 subtype B V022809 infected in human MT4 cells assessed as inhibition of viral replication relative to HIV-1 3B; format: functional; procedure, shortened: as §1
[19] = system: Human immunodeficiency virus 1; assay: Antiviral activity against HIV-1 subtype D V022832 infected in human MT4 cells assessed as inhibition of viral replication relative to HIV-1 3B; format: functional; procedure, shortened: as §1
[20] = system: Human immunodeficiency virus 1; assay: Antiviral activity against HIV-1 Bal infected in human PM1 cells assessed as inhibition of transmission of virus to premissive T cells; format: functional, organism-based; settings: Human immunodeficiency virus 1, Bal; procedure, shortened: as §3
[21] = system: Human immunodeficiency virus 1; assay: Antiviral activity against HIV-1 RF infected in human PM1 cells after 7 days by RT assay; format: functional, organism-based; settings: Human immunodeficiency virus 1, RF, PM1, 168 h
Procedure, shortened: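 PM-1 cells (4 x 10^4/well) were infected with HIV-1BaL or HIV-1RF (200 TCID50/ml) and cultured 7 days with drug. Replication was measured as reverse transcriptase in supernatant versus untreated wells. IC50 was obtained by nonlinear regression.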

Compound: Cc1cc(C)c(Nc2ccnc(Nc3ccc(C#N)cc3)n2)c(C)c1 [DAPIVIRINE]
- Ratio IC50 [1]: 1
- Ratio IC50 [2]: 1.7
- IC50 [3]: 1.75 nM
- IC90 [3]: 16.7 nM
- inhibition [4]: Active
- Ratio IC50 [5]: 17
- IC50 [6]: 8.32 nM
- IC90 [6]: 41.6 nM
- inhibition in vivo at 22.5 µM [7]: 78.6%
- Ratio IC50 [8]: 1.5
- Selectivity Index [9]: 4583
- inhibition (INH) [10]: 90%
- Ratio IC50 [11]: 0.7
- Ratio IC50 [12]: 0.8
- Ratio IC50 [13]: 18
- inhibition [14]: Active
- Ratio IC50 [15]: 1
- Selectivity Index [16]: 1833
- inhibition at 10 µM [17]: > 90%
- Ratio IC50 [18]: 1.5
- Ratio IC50 [19]: 0.7
- IC50 [20]: 0.1 nM
- IC50 [21]: 2.4 nM
